Rows were chosen to be rich in hits. Some 2.9% of all compounds tested hit in one or more screens of this group.
NRP1-CendR mod – modulators of CendR peptide binding to NRP-1, primary screen, biochemical, fluorescence polarization, uHTS | Neuropilin-1 (Homo sapiens), O14786 | FAM-RPARPAR peptide binding to NRP-1 | inhibition, % at 25 µM | 360,000 compounds, 0.85% hits | AID 602438, 2012;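 active = inhibition or corrected inhibition above about 18%, plus a signal ratio from 0.5 to 1.5, limit read from the data, passing the limit was not always enough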
Arr AP2 block – inhibitors of beta-arrestin/AP2 binding, primary screen, biochemical, GPCR trafficking, flow cytometry | AID 504490, 2011 | FITC-arrestin peptide / GST-AP2 beads; AP2 beta2 appendage carries R879A mutation | 340,000 compounds, 0.31% hits | inhibition, % at 10 µM;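 active = inhibition above a set limit, near 3 SD of compounds lacking own fluorescence, cut at about 54% in these data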
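Assay system: GST-AP2 R879A bound to glutathione beads, E. coli-expressed; Medium: PBS with 0.05% Tween 20 and 0.1% BSA; Also added: fluorescein-tagged arrestin peptide at 50 nM final; Timing: 12 min plus 1 h, RT; Measured by: flow cytometry, FL1 (488/535 nm); Evaluation: percent drop in bead-associated FITC signal.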
ADAM17 inh – ADAM17 inhibitors, primary screen, biochemical, QFRET. recombinant ADAM17, EDANS/DABCYL FRET peptide cleavage. inhibition, % at 6.95 µM. 370,000 compounds, 0.83% hits;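 active = inhibition above the mean of compounds lying between control limits plus 3 SD, set per campaign, cut at about 8.5% in these data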
FAS TE block – FAS thioesterase domain inhibitors, primary screen, biochemical, fluorescence intensity, uHTS; Fatty acid synthase (Homo sapiens), P49327; recombinant FAS-TE, OMFH fluorogenic substrate, fluorescence endpoint; inhibition, % at 15 µM; 360,000 compounds, 0.67% hits; AID 602261, 2012;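 active = compounds whose normalised, plate-corrected inhibition of enzyme fluorescence in the single-dose primary screen is 50% or more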
CaV13 FRET inh – Disruptors of the CACNA1D IQ motif to Ca2+-dependent inactivation inhibitor domain association, primary screening, Förster resonance energy transfer in intact living …; 340,000 compounds, 0.098% hits; inhibition, % at 12.3 µM; AID 743397; HEK cells, CFP/YFP FRET ICDI-IQ, plate reader, 10 min; percent FRET-ratio fall versus neutral wells;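 active = mean replicate inhibition of at least 30% and at least 1% of replicates passing that level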
ADAM10 inh – human ADAM10 inhibitors, primary screen, biochemical, QFRET, HTS; Disintegrin and metalloproteinase domain-containing protein 10 (Homo sapiens), O14672; recombinant ADAM10, EDANS/DABCYL FRET peptide cleavage, 3 h; inhibition, % at 7 µM; 370,000 compounds, 0.62% hits; AID 720582, 2013;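 active = inhibition above a per-campaign cutoff equal to the mean of compounds falling between control-based bounds plus 3 SD, cut at about 20% in these data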
Arr AP2 CP1 – inhibitors of arrestin peptide binding to AP2, confirmation, biochemical, cherry pick 1, flow cytometry beads; shares compounds with Arr AP2 block; AID 504908, 2011; 1,300 compounds, 2% hits; inhibition, % at 10 µM; GST-AP2 beads, FITC arrestin peptide binding; GST-fused beta2-adaptin appendage, R879A mutant;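 active = inhibition above a set limit, roughly 3 SD of non-fluorescent compound noise, cut at about 38% in these data; inactive = inhibition at or below that limit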;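 note: loss of bead fluorescence from 50 nM FITC arrestin peptide bound to appendage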
GST-FITC bead – GST-fluorescein capture on glutathione beads, confirmation, artefact control for arrestin-AP2 inhibitor project, biochemical, cherry pick 1, flow cytometry | shares compounds with Arr AP2 block | GST-fluorescein binding to GSH beads, fluorescence, counter-screen | inhibition, % at 10 µM | 1,300 compounds, 2% hits;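 active = inhibition above 50%, about 3 SD of the inhibition seen with non-fluorescent compounds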;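 note: fluorescein maleimide labelled GST captured on 4 micron glutathione beads; higher means more loss of bead fluorescence from quenching or blocked binding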
Large screens that a line does not name were inactive (follow-up assays come after a bar, where shown).

CC(C)Nc1nnc(SC(C)C(=O)Nc2ccc(Cl)cn2)s1 (stereo not given)	Arr AP2 block 54.7 | Arr AP2 CP1 inactive | GST-FITC bead inactive
Cc1ccc(NC(=O)CC(=O)c2ccccc2)cc1C	none | Arr AP2 CP1 inactive | GST-FITC bead inactive
Cc1cc(Cl)ccc1N(CC(=O)NCc1ccc2c(c1)OCO2)S(C)(=O)=O	Arr AP2 block 60 | Arr AP2 CP1 inactive | GST-FITC bead inactive
O=C(NC(=S)Nc1ccc(N2CCOCC2)cc1)c1cccs1	Arr AP2 block 60 | Arr AP2 CP1 inactive | GST-FITC bead inactive
C=CCNC(=O)c1cc2cc(Cl)ccc2nc1N	none (no result: Arr AP2 block)
N#Cc1nc(COc2ccccc2)oc1NCCN1CCOCC1	none (no result: CaV13 FRET inh)
COc1cccc(C(=O)OCC(=O)c2c(N)n(C)c(=O)n(C)c2=O)c1	none | Arr AP2 CP1 inactive | GST-FITC bead inactive
O=C(Cn1cnc([N+](=O)[O-])n1)N/N=C/c1ccccc1O	none
NS(=O)(=O)c1ccc(NC(=O)/C=C/c2cn(-c3ccccc3)nc2-c2cccc(Cl)c2)cc1	Arr AP2 block 58.4 | Arr AP2 CP1 inactive | GST-FITC bead inactive
COc1ccc(N2C(=O)c3[nH]nc(-c4ccccc4)c3C2c2cccc(C(F)(F)F)c2)cc1 (stereo not given)	none (no result: NRP1-CendR mod, Arr AP2 block, FAS TE block)
CCOc1ccccc1CN1CCCC(C(=O)c2ccc(OC)c(OC)c2)C1 (stereo not given)	Arr AP2 block 54.3 | Arr AP2 CP1 inactive | GST-FITC bead inactive
CC(C)(C)S(=O)N1Cc2cc(CO)ccc2[C@H]1CCO (stereo not given in full)	none (no result: Arr AP2 block)
Cc1csc(SC(C)C(=O)Nc2ccc(Cl)cn2)n1 (stereo not given)	none
CN(C)S(=O)(=O)c1ccc(Cl)c(NC(=O)COC(=O)C2CSC3(C)CCC(=O)N23)c1 (stereo not given)	none | Arr AP2 CP1 inactive | GST-FITC bead inactive
COCc1c(Br)c(C)[nH]c(=O)c1C#N	none
COc1ccc(NC(=O)CCCc2ccccc2)cc1OC	none
COC(=O)[C@]12C[C@H](CC(=O)NCCCCc3ccccc3)C(=O)N(Cc3ccccc3)C1=C[C@H](C1CCCC1)O[C@@H]2C	none (no result: NRP1-CendR mod, Arr AP2 block, FAS TE block)
COc1cc2c(cc1NC(=O)COc1ccccc1OC)oc1ccccc12	none | Arr AP2 CP1 inactive | GST-FITC bead inactive
COc1cc2c(cc1NC(=O)Cc1ccc(C)cc1)oc1ccccc12	none | Arr AP2 CP1 inactive | GST-FITC bead inactive
COc1ccc(S(=O)(=O)N2CCOCC2)cc1NC(=O)COC(=O)CC1CC2CCC1C2 (stereo not given)	none
O=C(CN1C(=O)NC2(CCCCC2)C1=O)Nc1cc(C(F)(F)F)ccc1N1CCCC1	none (no result: CaV13 FRET inh)
COc1ccc(N2CCN(c3oc(COc4ccccc4)nc3C#N)CC2)cc1	none
COc1ccc([N+](=O)[O-])cc1-c1[nH]c(-c2ccc(C(=O)O)cc2)nc1-c1ccccc1	none
O=C(NCCCN1CCCC1=O)c1cc(=O)c2ccccc2o1	Arr AP2 block 74.0 (no result: CaV13 FRET inh) | Arr AP2 CP1 inactive | GST-FITC bead inactive
O=C(NCCc1ccccc1)c1cc2sccc2n1Cc1ccccc1	none
COc1ccc(NC(=O)C2(C)CCCN(C(C)=O)C2)cc1F (stereo not given)	none (no result: Arr AP2 block)
CC1=C(C(=O)N(C(C)C)C(C)C)CC(CC(=O)NCCN2CCOCC2)C(=O)N1CCC1=CCCCC1 (stereo not given)	none (no result: Arr AP2 block)
COc1ccc(NC(=O)CCN(c2ccc(OC)cc2)S(=O)(=O)c2ccc(C)c(C)c2)cc1	Arr AP2 block 65.2 | Arr AP2 CP1 inactive | GST-FITC bead inactive
Cc1ccc(S(=O)(=O)N2C[C@@H](C)[C@]3(C2)[C@H](O)[C@H](OC(=O)Nc2c(C)noc2C)C[C@H]2C(=O)N(c4ccccc4)C(=O)[C@H]23)cc1	none (no result: Arr AP2 block)
Cc1cc(NC(=O)c2c(F)cccc2F)n(-c2nc3ccccc3[nH]2)n1	none | Arr AP2 CP1 inactive | GST-FITC bead inactive
COc1cccc(NC(=O)CCCn2c(=O)[nH]c3ccccc3c2=O)c1	none | Arr AP2 CP1 inactive | GST-FITC bead inactive
CCC(c1nnnn1-c1ccc2c(c1)OCCO2)N1CCN(c2ccc(F)cc2)CC1 (stereo not given)	none (no result: Arr AP2 block, ADAM17 inh, CaV13 FRET inh, ADAM10 inh)
Cc1cc(NC(=O)c2ccccc2F)n(-c2nc3ccccc3[nH]2)n1	none | Arr AP2 CP1 inactive | GST-FITC bead inactive
COC(=O)c1c(NS(=O)(=O)Cc2ccccc2)sc2c1CCCC2	none (no result: CaV13 FRET inh)
C=CCOC(=O)C1=C(C)N=C2SCCC(=O)N2C1c1ccc(OC(=O)c2ccco2)cc1 (stereo not given)	none
Cc1ccc2c(c1)-n1c(nc3cc(F)ccc3c1=O)C(Cc1ccccc1)NC2=O (stereo not given)	none (no result: NRP1-CendR mod, Arr AP2 block, FAS TE block)
CCN1/C(=C/C(C)=C/c2sc3ccccc3[n+]2CC)Sc2ccccc21	Arr AP2 block 85.9 | Arr AP2 CP1 71.2 | GST-FITC bead inactive
CCC(=O)Nc1c(C#N)c2nc3ccccc3nc2n1C1CCCCC1	Arr AP2 block 75 | Arr AP2 CP1 inactive | GST-FITC bead inactive
O=C(Nc1cccc(F)c1)Nc1cnccn1	none | Arr AP2 CP1 inactive | GST-FITC bead inactive
CC1CCN(C(=O)c2cc(S(=O)(=O)N3CCOCC3)ccc2N2CCCC2)CC1	none | Arr AP2 CP1 inactive | GST-FITC bead inactive
N#Cc1c(SCC(=O)Nc2ccccc2)nsc1SCC(=O)Nc1ccccc1	Arr AP2 block 108.7 | Arr AP2 CP1 inactive | GST-FITC bead inactive
COc1ccccc1NC(=O)CC(=O)c1ccccc1	none | Arr AP2 CP1 inactive | GST-FITC bead inactive
COc1cc(C(=O)Nc2ccc3c(c2)nc(C)n3C)cc(OC)c1OC	none
O=S1(=O)C[C@H](N2CCC(Cc3ccccc3)CC2)[C@@H](COCc2ccccc2)N1	none (no result: Arr AP2 block)
Cc1ccc(C2=C(c3ccc([N+](=O)[O-])cc3)C(=O)OC2)cc1C	Arr AP2 block 54 | Arr AP2 CP1 inactive | GST-FITC bead inactive
CCOc1ccccc1C(=O)N[C@H](C(=O)Nc1nc2c(s1)CCCC2)C(C)C	none
Cc1nn(-c2ccccc2)c2sc(C(=O)N3CCN(S(=O)(=O)c4ccc(Br)s4)CC3)cc12	none (no result: NRP1-CendR mod, Arr AP2 block, FAS TE block, CaV13 FRET inh)
COc1ccc(CC(=O)N2CCC(n3nccc3NC(=O)C3CCOC3)CC2)cc1 (stereo not given)	Arr AP2 block 63.8 | Arr AP2 CP1 inactive | GST-FITC bead inactive
COc1ccc(C(=O)NNC(=O)C(NC(=O)c2cc(OC)cc(OC)c2)C(C)C)cc1 (stereo not given)	none
